The target of test [1] is Neuronal acetylcholine receptor subunit alpha-7 (Rattus norvegicus, UniProt Q05941). The experiment in a line: Displacement of [125I]alpha-bungarotoxin from alpha7 nAchR in rat frontal cortices. The method in brief:
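Competition binding against [125I]-α-bungarotoxin as reference radioligand at α7 nAChR. IC50 read graphically for each compound, then converted to Ki.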

The target of test [2] is Neuronal acetylcholine receptor; alpha4/beta2 (Homo sapiens, UniProt P17787+P43681). The experiment in a line: Displacement of [3H]cytisine from human recombinant alpha4beta2 nicotinic receptor expressed in SH-SY5Y cells after 120 mins by scintillation counting. The test is classed as cell-based. In short, it runs like this:
(§1)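 Selectivity binding run by an outside contract lab on cells transfected with the human recombinant receptor. Reference radioligands: [3H]cytisine for α4β2 and [3H]BRL 43694 for 5-HT3.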

Test [3] has as its target T1, 5-hydroxytryptamine receptor 3A (Homo sapiens, UniProt P46098).
T1 sequence (P46098 whole entry): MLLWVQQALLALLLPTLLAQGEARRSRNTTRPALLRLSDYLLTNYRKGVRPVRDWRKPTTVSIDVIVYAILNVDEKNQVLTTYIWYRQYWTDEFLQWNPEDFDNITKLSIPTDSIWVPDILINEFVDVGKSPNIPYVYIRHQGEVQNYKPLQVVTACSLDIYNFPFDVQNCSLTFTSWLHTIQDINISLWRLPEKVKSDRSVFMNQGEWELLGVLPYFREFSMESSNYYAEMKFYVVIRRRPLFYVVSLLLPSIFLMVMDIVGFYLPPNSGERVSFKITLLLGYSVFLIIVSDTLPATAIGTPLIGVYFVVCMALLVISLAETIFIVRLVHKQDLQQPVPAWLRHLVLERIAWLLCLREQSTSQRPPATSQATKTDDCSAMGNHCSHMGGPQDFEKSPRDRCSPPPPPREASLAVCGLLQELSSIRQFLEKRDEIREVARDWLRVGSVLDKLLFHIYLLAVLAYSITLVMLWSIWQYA
The experiment in a line: Displacement of [3H]BRL 43694 from human 5-HT3 receptor expressed in CHO cells after 120 mins by scintillation counting. In kind it is cell-based. The method in brief: as §1

This is an account of results in ChEMBL document CHEMBL3745708, “Design of α7 nicotinic acetylcholine receptor ligands using the (het)Aryl-1,2,3-triazole core: Synthesis, in vitro evaluation and SAR studies” (Eur J Med Chem, 2016).

Neuronal acetylcholine receptor; alpha4/beta2, sequence (P17787 whole entry): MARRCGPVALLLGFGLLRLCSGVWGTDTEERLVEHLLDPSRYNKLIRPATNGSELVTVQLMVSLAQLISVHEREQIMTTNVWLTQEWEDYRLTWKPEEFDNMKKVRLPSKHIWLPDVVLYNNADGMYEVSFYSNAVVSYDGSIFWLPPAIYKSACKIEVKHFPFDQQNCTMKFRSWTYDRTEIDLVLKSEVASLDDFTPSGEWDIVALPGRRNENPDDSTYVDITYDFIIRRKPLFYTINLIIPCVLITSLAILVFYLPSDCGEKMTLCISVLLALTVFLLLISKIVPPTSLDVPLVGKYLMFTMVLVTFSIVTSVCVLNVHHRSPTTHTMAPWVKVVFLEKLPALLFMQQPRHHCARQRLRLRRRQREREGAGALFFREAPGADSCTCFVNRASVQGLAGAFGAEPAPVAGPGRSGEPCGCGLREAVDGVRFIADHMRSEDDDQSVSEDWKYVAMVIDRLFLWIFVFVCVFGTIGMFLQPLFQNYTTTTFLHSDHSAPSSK
Neuronal acetylcholine receptor; alpha4/beta2, sequence (P43681 whole entry): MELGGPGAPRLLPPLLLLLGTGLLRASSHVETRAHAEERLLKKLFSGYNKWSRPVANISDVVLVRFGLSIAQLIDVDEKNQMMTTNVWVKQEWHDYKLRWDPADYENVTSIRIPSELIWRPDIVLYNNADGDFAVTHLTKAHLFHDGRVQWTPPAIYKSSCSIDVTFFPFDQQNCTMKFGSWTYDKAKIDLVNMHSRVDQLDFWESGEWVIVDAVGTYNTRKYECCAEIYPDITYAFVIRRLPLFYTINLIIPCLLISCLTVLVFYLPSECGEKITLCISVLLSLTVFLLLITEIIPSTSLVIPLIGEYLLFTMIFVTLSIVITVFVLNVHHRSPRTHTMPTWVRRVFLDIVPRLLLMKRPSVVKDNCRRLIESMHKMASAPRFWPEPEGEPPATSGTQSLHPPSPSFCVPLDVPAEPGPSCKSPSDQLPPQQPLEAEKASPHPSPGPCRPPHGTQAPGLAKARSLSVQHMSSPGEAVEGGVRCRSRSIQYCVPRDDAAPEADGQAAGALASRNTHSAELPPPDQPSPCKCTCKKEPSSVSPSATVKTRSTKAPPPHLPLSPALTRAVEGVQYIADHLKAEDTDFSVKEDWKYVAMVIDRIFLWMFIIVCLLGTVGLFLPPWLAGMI
Neuronal acetylcholine receptor subunit alpha-7, sequence (Q05941 whole entry): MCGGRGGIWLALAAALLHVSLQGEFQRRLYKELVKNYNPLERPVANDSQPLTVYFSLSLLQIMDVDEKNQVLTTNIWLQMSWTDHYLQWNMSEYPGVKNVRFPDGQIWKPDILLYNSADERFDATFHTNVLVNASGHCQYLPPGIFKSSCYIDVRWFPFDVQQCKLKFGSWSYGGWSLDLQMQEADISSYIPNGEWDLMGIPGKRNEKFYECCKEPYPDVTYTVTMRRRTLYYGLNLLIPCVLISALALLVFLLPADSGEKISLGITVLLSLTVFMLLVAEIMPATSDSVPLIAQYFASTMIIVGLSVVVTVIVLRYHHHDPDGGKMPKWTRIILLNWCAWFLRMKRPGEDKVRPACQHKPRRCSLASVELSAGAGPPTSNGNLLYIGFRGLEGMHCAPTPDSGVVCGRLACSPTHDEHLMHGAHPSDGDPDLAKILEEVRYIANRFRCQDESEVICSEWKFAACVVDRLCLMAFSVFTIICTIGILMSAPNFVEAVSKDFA

Consider `O=C(N[C@@H]1CN2CCC1CC2)c1cc2ccoc2cn1`, for which the affinity in test [1] corresponds to a Ki of 1.27 nM.

For `c1cc2cc(-c3cn(C4CN5CCC4CC5)nn3)ccc2[nH]1` (stereo not drawn), the equilibrium dissociation constant (Kd) in test [1] was determined as 120 nM. Moreover, the Ki was found to be 750 nM in test [2] and 52 nM in test [3].

On to `c1cc2cc(-c3cn([C@H]4CN5CCC4CC5)nn3)ccc2o1`, for which the inhibitory constant (Ki) came out at 1000 nM in test [2] and 3 nM in test [3].

`OCCOc1ccc(-c2cn([C@H]3CN4CCC3CC4)nn2)cc1` came in with a Ki in test [1] of 215 nM.

With `OC1(c2cn(-c3ccc(Br)cc3)nn2)CN2CCC1CC2` (stereo not drawn), the inhibition constant (Ki) in test [1] was greater than 1000 nM.

`COc1ccc(-n2cc(C3(O)CN4CCC3CC4)nn2)cc1` (stereo not drawn) yielded a Ki in test [1] greater than 1000 nM.

In the case of `COc1ccc(-c2cn([C@H]3CN4CCC3CC4)nn2)cc1`, the Ki in test [1] came to 11 nM.

Molecule `FCc1ccc(-c2cn([C@H]3CN4CCC3CC4)nn2)cc1` showed a Ki in test [1] of 21 nM.

In the case of `OCc1ccc(-c2cn([C@H]3CN4CCC3CC4)nn2)cc1`, the affinity in test [1], expressed as Ki, was 10 nM.

In turn, `COCOCCOc1ccc(-c2cn([C@H]3CN4CCC3CC4)nn2)cc1` showed an inhibition constant Ki in test [1] of 225 nM.

`FCCc1ccc(-c2cn([C@H]3CN4CCC3CC4)nn2)cc1` gave an inhibitory constant (Ki) in test [1] of 230 nM.

With `c1cc(-c2cn([C@H]3CN4CCC3CC4)nn2)ccn1`, the Ki in test [1] was 141 nM.

For the molecule `OCCc1ccc(-c2cn([C@H]3CN4CCC3CC4)nn2)cc1`, the affinity in test [1] corresponds to a Ki of 130 nM.

`Fc1ccc(-c2cn([C@H]3CN4CCC3CC4)nn2)cc1` yielded a Ki in test [1] of 15 nM.

Molecule `O=C(N[C@H]1CN2CCC1CC2)c1ccc(Cl)cc1` [PNU-282987] came in with an inhibition constant Ki in test [1] of 17 nM.

`FCCOc1ccc(-c2cn([C@H]3CN4CCC3CC4)nn2)cc1` registered a Ki in test [1] of 190 nM.

As to `COc1cccc(-c2cn([C@H]3CN4CCC3CC4)nn2)c1`, the Ki in test [2] stood at 1000 nM; in test [3] it was 3 nM.

With `COc1ccc(-n2cc(C3(F)CN4CCC3CC4)nn2)cc1` (stereo not drawn), the Ki in test [1] was greater than 1000 nM.

With `COc1ccccc1-c1cn([C@H]2CN3CCC2CC3)nn1`, the Ki in test [1] was determined as 112 nM.
